The values that follow come from ChEMBL document CHEMBL1125226, “Antineoplastic activity of didemnin congeners: nordidemnin and modified chain analogues” (1991).

Structures are written as SMILES. In brackets after ≈: the same amount, converted by molar mass.

In assay [1] the test system is B16. Nature of the assay: Antitumor activity against B16 melanoma from B6 D2 F1 female mice(T/C) was evaluated from the median survival time of treated mice (T) over that of control mice (C) at a dose of 1 mg/kg/day. It is filed as functional, Mus musculus. An outline of the steps:
(§1)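 B6D2F1 female mice (C57BL/6 ♀ × DBA/2 ♂) implanted ip on day 0 with 0.5 mL of B16 tumor suspension (1 g homogenized in 9 mL 0.9% saline). Dosing ip on days 1, 5 and 9. Day-5 survivors give toxicity. Median survival of treated vs control mice gives T/C%, with ≥125% significant.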

For assay [2], the system named is L1210. Nature of the assay: Antitumor activity against L1210 Lymphoid Leukemia from CDF1 female mice evaluated as the number of survivors on day 5 at a dose of 0.50 mg/kg/day. It is filed as functional, Mus musculus. The method in brief: (§2)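 L1210 leukemia, 10⁵ cells ip on day 0 into CDF1 female mice (BALB/c ♀ × DBA/2 ♂). Drug in 2% methanol given ip on days 1, 5 and 9, 10 mice per group. Survivors and body weight recorded on days 1 and 5, with toxicity as survivors on day 5. Deaths followed for 30 days. T/C = treated/control median survival time, significant at ≥125%.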

Assay [3] relates to P388. The assay is described as follows: Antitumor activity against P388 Leukemia from CDF1 female mice evaluated as the number of survivors on day 5 at a dose of 0.50 mg/kg/day. Format: functional, Mus musculus. The method in brief: (§3)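 CDF1 female mice (BALB/c × DBA/2) inoculated ip with 10⁶ P388 cells on day 0. Drug given ip in 2% methanol on days 1, 5 and 9. Ten mice per dose group, with a larger control group. Body weight and survival were recorded on days 1 and 5, with toxicity taken as survivors on day 5. Mortality was followed for 30 days to give median survival time.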

Assay [4] deals with L1210. Nature of the assay: Antitumor activity against L1210 Lymphoid Leukemia from CDF1 female mice as average weight change of animals between day 1 and day 5 after tumor implementation at a dose of 1.0 mg/kg/day. Format: functional, Mus musculus. An outline of the steps: (§4)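 CDF1 female mice (BALB/c × DBA/2) received 10⁵ L1210 cells ip on day 0. Drug was dissolved in 2% methanol and given ip on days 1, 5 and 9, to 10 mice per group. Weights were taken on days 1 and 5, and the mean change was reported.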

The test system of assay [5] is B16. The assay is described as follows: Antitumor activity against B16 melanoma from B6 D2 F1 female mice(T/C) was evaluated from the median survival time of treated mice (T) over that of control mice (C) at a dose of 0.06 mg/kg/day. Format: functional, Mus musculus. An outline of the steps: as §1
Assay [6] has as its system P388. Nature of the assay: Antitumor activity against P388 Leukemia from CDF1 female mice evaluated as the number of survivors on day 5 at a dose of 0.06 mg/kg/day. Format: functional, Mus musculus. The method in brief: as §3
Assay [7] concerns B16. The assay is described as follows: Antitumor activity against B16 melanoma from B6 D2 F1 female mice(T/C) as median survival time of treated mice (T) over that of control mice (C) at a dose of 0.03 mg/kg/day (repeated ip injections, day 1-9). Format: functional, Mus musculus. The note with it: route intraperitoneal. The method in brief:
(§5)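 B16 melanoma homogenate (1 g tumor in 9 mL 0.9% saline), 0.5 mL implanted ip on day 0 in B6D2F1 female mice (C57BL/6 ♀ × DBA/2 ♂). Treatment ip once daily from day 1 to day 9. Toxicity scored as survivors on day 5. Median survival recorded and T/C computed as treated/control median survival, ≥125% significant.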

Assay [8] deals with B16. The assay is described as follows: Antitumor activity against B16 melanoma from B6 D2 F1 female mice as average weight change of animals between day 1 and day 5 after tumor implementation at a dose of 0.06 mg/kg/day (repeated ip injections, day 1-9). It is filed as functional, Mus musculus. The settings on record: route intraperitoneal. An outline of the steps:
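B6D2F1 female mice (C57BL/6 × DBA/2) were implanted ip on day 0 with 0.5 mL of B16 suspension (1 g tumor homogenized in 9 mL 0.9% saline). Ip treatment was given once daily, day 1 to day 9. Body weight was recorded on days 1 and 5 after implantation, and the mean change per group was reported.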

The test system of assay [9] is L1210. The assay is described as follows: In vitro cytostatic activity determined on L1210 leukemia cells at 24 hours. It is filed as functional. The settings on record: Mus musculus, L1210, 24 h; read-out: ID50 (the source's name). An outline of the steps:
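Log-phase L1210 cells were seeded at 0.8 × 10⁵ cells/mL in RPMI 1640 with 20% heat-inactivated horse serum, 2 mmol/L L-glutamine, streptomycin and penicillin. Drugs in ethanol (0.5% final) were tested at several concentrations.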

Assay [10] relates to B16. Nature of the assay: Antitumor activity against B16 melanoma from B6 D2 F1 female mice as Median survival time of treated mice at a dose of 0.50 mg/kg/day (repeated ip injections, day 1-9). It is filed as functional, Mus musculus. The settings on record: route intraperitoneal. The method in brief: as §5
In assay [11] the test system is B16. Nature of the assay: Antitumor activity against B16 melanoma from B6 D2 F1 female mice evaluated as average weight change of animals between day 1 and day 5 after tumor implementation at a dose of 0.03 mg/kg/day. It is filed as functional, Mus musculus. An outline of the steps:
(§6)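 B16 melanoma in B6D2F1 female mice: 0.5 mL of tumor homogenate (1 g in 9 mL 0.9% saline) was given ip on day 0. Ip dosing was on days 1, 5 and 9. The readout was the average body weight change between day 1 and day 5 after tumor implantation.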

For assay [12], the system named is L1210. The assay is described as follows: Antitumor activity against L1210 Lymphoid Leukemia from CDF1 female mice as average weight change of animals between day 1 and day 5 after tumor implementation at a dose of 0.25 mg/kg/day. It is filed as functional, Mus musculus. The method in brief: as §4
Assay [13] deals with P388. Nature of the assay: Antitumor activity against P388 Leukemia from CDF1 female mice evaluated as Median survival time of treated mice at a dose of 0.12 mg/kg/day. It is filed as functional, Mus musculus. The method in brief: (§7)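 CDF1 female mice (BALB/c ♀ × DBA/2 ♂) given 10⁶ P388 cells ip on day 0. Drug in 2% methanol given ip on days 1, 5 and 9, 10 mice per group and more controls. Toxicity is survivors on day 5, with weight change between days 1 and 5. Mortality followed 30 days. T/C% is treated over control median survival (NCI method), significant at ≥125%.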

Assay [14] concerns P388. Nature of the assay: Average weight change of animals between day 1 and day 5 after tumor implementation at a dose of 0.06 mg/kg/day. Format: functional, Mus musculus. The method in brief:
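P388 leukemia: CDF1 female mice were inoculated ip with 10⁶ cells on day 0. Treatment in 2% methanol was given ip on days 1, 5 and 9, with 10 mice per group and a larger control group. Body weight was recorded on days 1 and 5 post-implant, and the average change was reported.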

The test system of assay [15] is P388. The assay is described as follows: Antitumor activity (T/C) was evaluated from the median survival time of treated mice (T) over that of control mice (C) at a dose of 0.75 mg/kg/day. It is filed as functional, Mus musculus. The method in brief:
as §7

The subject of assay [16] is B16. The assay is described as follows: Antitumor activity against B16 melanoma from B6 D2 F1 female mice evaluated as the number of survivors on day 5 at a dose of 0.03 mg/kg/day (repeated ip injections, day 1-9). Format: functional, Mus musculus. The settings on record: route intraperitoneal. An outline of the steps:
as §5

Assay [17] relates to B16. Nature of the assay: Antitumor activity against B16 melanoma from B6 D2 F1 female mice as Median survival time of treated mice at a dose of 0.25 mg/kg/day (repeated ip injections, day 1-9). Format: functional, Mus musculus. The settings on record: route intraperitoneal. An outline of the steps:
as §5

In assay [18] the test system is P388. The assay is described as follows: Antitumor activity against P388 Leukemia from CDF1 female mice evaluated as Median survival time of treated mice at a dose of 0.75 mg/kg/day. It is filed as functional, Mus musculus. An outline of the steps:
as §3

The test system of assay [19] is B16. The assay is described as follows: Antitumor activity against B16 melanoma from B6 D2 F1 female mice evaluated as the number of survivors on day 5 at a dose of 0.06 mg/kg/day (repeated ip injections, day 1-9). Format: functional, Mus musculus. The note with it: route intraperitoneal. The method in brief: as §5
Assay [20] deals with L1210. Nature of the assay: Antitumor activity against L1210 Lymphoid Leukemia from CDF1 female mice evaluated as Median survival time of treated mice at a dose of 0.25 mg/kg/day. It is filed as functional, Mus musculus. An outline of the steps:
as §2

The test system of assay [21] is B16. The assay is described as follows: Antitumor activity against B16 melanoma from B6 D2 F1 female mice evaluated as average weight change of animals between day 1 and day 5 after tumor implementation at a dose of 0.25 mg/kg/day. Format: functional, Mus musculus. An outline of the steps:
as §6

On to `COc1ccc(C[C@H]2C(=O)O[C@H](C)[C@H](NC(=O)[C@@H](CC(C)C)N(C)C(=O)C3CCCN3C(=O)[C@@H](C)O)C(=O)NC(C(C)C)[C@H](O)CC(=O)O[C@@H](C(C)C)C(=O)[C@H](C)C(=O)N[C@@H](CC(C)C)C(=O)N3CCC[C@H]3C(=O)N2C)cc1` (stereo partly specified) [NORDIDEMNIN], for which the T/C in the assay on B16 [1] was 154%; in the assay on B16 [5], 116%; in the assay on B16 [7], 139%; in the assay on P388 [15] it was 175%. Besides, the Toxicity in the assay with L1210 [2] worked out at 1; in the assay on P388 [3] it was 1; in the assay on P388 [6], 1; in the assay on B16 [16], 0.9; with B16 [19], 1. In addition, the Body weight change in the assay on L1210 [4] is given as -0.5 g; in the assay on B16 [8], -0.3 g; with B16 [11], 0 g; with L1210 [12], 0 g; with P388 [14] it was 0.2 g; in the assay with B16 [21], 0 g. Also, the IC50 in the assay with L1210 [9] amounted to 3.6 ng/mL (≈ 3.28 nM). Also, the “median survival time, days” value stood at 9.9 in the assay with B16 [10]; 14.7 in the assay on P388 [13]; 29.8 in the assay with B16 [17]; 19.4 in the assay with P388 [18]; 10.1 with L1210 [20].
